Assay results from ChEMBL document CHEMBL4689842, “EUbOPEN Chemogenomics Library wave 1” (2021).

Tested on: Fibroblast
Assay: Multiplex assay against human fibroblast
Format: toxicity, cell-based
In short: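 Live cells were stained at seeding with Hoechst33342, BioTracker Green Microtubule Cytoskeleton Dye, MitoTracker Red and Annexin V Alexa Fluor 680. Following compound addition, they were imaged on a CQ1 microscope at 37°C and 5% CO2 and gated by CellPathfinder machine learning into Hoechst high-intensity objects or normal cells, with normal cells split into healthy, pyknosed or fragmented nuclei and pyknosed cells into mitotic or apoptotic. Tubulin, mitochondrial-mass and membrane-permeability phenotypes are per cents of healthy-nucleus cells.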

[1] = 12 h, 1 µM, compound concentration 1 uM, replicate 1
[2] = 12 h, 1 µM, compound concentration 1 uM, replicate 2
[3] = 12 h, 10 µM, compound concentration 10 uM, replicate 1
[4] = 12 h, 10 µM, compound concentration 10 uM, replicate 2
[5] = 24 h, 1 µM, compound concentration 1 uM, replicate 1
[6] = 24 h, 1 µM, compound concentration 1 uM, replicate 2
[7] = 24 h, 10 µM, compound concentration 10 uM, replicate 1
[8] = 24 h, 10 µM, compound concentration 10 uM, replicate 2
[9] = 48 h, 1 µM, compound concentration 1 uM, replicate 1
[10] = 48 h, 1 µM, compound concentration 1 uM, replicate 2
[11] = 48 h, 10 µM, compound concentration 10 uM, replicate 1
[12] = 48 h, 10 µM, compound concentration 10 uM, replicate 2

COc1cc(Nc2nccc(-c3cnn4nc(OC)ccc34)n2)cc(C(F)(F)F)c1
Population Apoptotic (%) [1]: 42%
Population Fragmented Nuclei (%) [1]: 22%
Population Healthy Nuclei (%) [1]: 47%
Population Hoechst High Intensity Objects (%) [1]: 21%
Population Membrane Permeable-Phenotype (%) [1]: 25%
Population Mitochondria Different-Phenotype (%) [1]: 6%
Population Mitotic Cells (%) [1]: 57%
Population Normal (%) [1]: 78%
Population Pyknosed Nuclei (%) [1]: 30%
Population Tubulin-Different-Phenotype (%) [1]: 43%
Total Cell Count [1]: 87
Population Apoptotic (%) [2]: 50%
Population Fragmented Nuclei (%) [2]: 8%
Population Healthy Nuclei (%) [2]: 86%
Population Hoechst High Intensity Objects (%) [2]: 3%
Population Membrane Permeable-Phenotype (%) [2]: 2%
Population Mitochondria Different-Phenotype (%) [2]: 16%
Population Mitotic Cells (%) [2]: 50%
Population Normal (%) [2]: 96%
Population Pyknosed Nuclei (%) [2]: 5%
Population Tubulin-Different-Phenotype (%) [2]: 16%
Total Cell Count [2]: 44
Population Apoptotic (%) [3]: 57%
Population Fragmented Nuclei (%) [3]: 66%
Population Healthy Nuclei (%) [3]: 15%
Population Hoechst High Intensity Objects (%) [3]: 48%
Population Membrane Permeable-Phenotype (%) [3]: 13%
Population Mitochondria Different-Phenotype (%) [3]: 13%
Population Mitotic Cells (%) [3]: 42%
Population Normal (%) [3]: 51%
Population Pyknosed Nuclei (%) [3]: 17%
Population Tubulin-Different-Phenotype (%) [3]: 47%
Total Cell Count [3]: 283
Population Apoptotic (%) [4]: 33%
Population Fragmented Nuclei (%) [4]: 27%
Population Healthy Nuclei (%) [4]: 61%
Population Hoechst High Intensity Objects (%) [4]: 34%
Population Membrane Permeable-Phenotype (%) [4]: 3%
Population Mitochondria Different-Phenotype (%) [4]: 6%
Population Mitotic Cells (%) [4]: 66%
Population Normal (%) [4]: 65%
Population Pyknosed Nuclei (%) [4]: 11%
Population Tubulin-Different-Phenotype (%) [4]: 15%
Total Cell Count [4]: 82
Population Apoptotic (%) [5]: 75%
Population Fragmented Nuclei (%) [5]: 22%
Population Healthy Nuclei (%) [5]: 50%
Population Hoechst High Intensity Objects (%) [5]: 19%
Population Membrane Permeable-Phenotype (%) [5]: 8%
Population Mitochondria Different-Phenotype (%) [5]: 10%
Population Mitotic Cells (%) [5]: 25%
Population Normal (%) [5]: 80%
Population Pyknosed Nuclei (%) [5]: 27%
Population Tubulin-Different-Phenotype (%) [5]: 32%
Total Cell Count [5]: 92
Population Apoptotic (%) [6]: 45%
Population Fragmented Nuclei (%) [6]: 10%
Population Healthy Nuclei (%) [6]: 77%
Population Hoechst High Intensity Objects (%) [6]: 2%
Population Membrane Permeable-Phenotype (%) [6]: 4%
Population Mitotic Cells (%) [6]: 54%
Population Normal (%) [6]: 97%
Population Pyknosed Nuclei (%) [6]: 12%
Population Tubulin-Different-Phenotype (%) [6]: 19%
Total Cell Count [6]: 43
Population Apoptotic (%) [7]: 46%
Population Fragmented Nuclei (%) [7]: 57%
Population Healthy Nuclei (%) [7]: 21%
Population Hoechst High Intensity Objects (%) [7]: 54%
Population Membrane Permeable-Phenotype (%) [7]: 23%
Population Mitochondria Different-Phenotype (%) [7]: 11%
Population Mitotic Cells (%) [7]: 53%
Population Normal (%) [7]: 45%
Population Pyknosed Nuclei (%) [7]: 21%
Population Tubulin-Different-Phenotype (%) [7]: 42%
Total Cell Count [7]: 273
Population Apoptotic (%) [8]: 50%
Population Fragmented Nuclei (%) [8]: 26%
Population Healthy Nuclei (%) [8]: 56%
Population Hoechst High Intensity Objects (%) [8]: 29%
Population Membrane Permeable-Phenotype (%) [8]: 0%
Population Mitochondria Different-Phenotype (%) [8]: 23%
Population Mitotic Cells (%) [8]: 50%
Population Normal (%) [8]: 70%
Population Pyknosed Nuclei (%) [8]: 17%
Population Tubulin-Different-Phenotype (%) [8]: 11%
Total Cell Count [8]: 90
Population Apoptotic (%) [9]: 64%
Population Fragmented Nuclei (%) [9]: 32%
Population Healthy Nuclei (%) [9]: 50%
Population Hoechst High Intensity Objects (%) [9]: 11%
Population Mitochondria Different-Phenotype (%) [9]: 0%
Population Mitotic Cells (%) [9]: 35%
Population Normal (%) [9]: 88%
Population Pyknosed Nuclei (%) [9]: 17%
Population Tubulin-Different-Phenotype (%) [9]: 21%
Total Cell Count [9]: 92
Population Apoptotic (%) [10]: 66%
Population Fragmented Nuclei (%) [10]: 39%
Population Healthy Nuclei (%) [10]: 56%
Population Hoechst High Intensity Objects (%) [10]: 10%
Population Membrane Permeable-Phenotype (%) [10]: 17%
Population Mitochondria Different-Phenotype (%) [10]: 4%
Population Mitotic Cells (%) [10]: 33%
Population Normal (%) [10]: 89%
Population Pyknosed Nuclei (%) [10]: 4%
Population Tubulin-Different-Phenotype (%) [10]: 29%
Total Cell Count [10]: 82
Population Apoptotic (%) [11]: 69%
Population Fragmented Nuclei (%) [11]: 69%
Population Healthy Nuclei (%) [11]: 21%
Population Hoechst High Intensity Objects (%) [11]: 51%
Population Membrane Permeable-Phenotype (%) [11]: 10%
Population Mitochondria Different-Phenotype (%) [11]: 6%
Population Mitotic Cells (%) [11]: 30%
Population Normal (%) [11]: 48%
Population Pyknosed Nuclei (%) [11]: 9%
Population Tubulin-Different-Phenotype (%) [11]: 56%
Total Cell Count [11]: 291
Population Apoptotic (%) [12]: 50%
Population Fragmented Nuclei (%) [12]: 39%
Population Healthy Nuclei (%) [12]: 59%
Population Hoechst High Intensity Objects (%) [12]: 26%
Population Membrane Permeable-Phenotype (%) [12]: 4%
Population Mitochondria Different-Phenotype (%) [12]: 8%
Population Mitotic Cells (%) [12]: 50%
Population Normal (%) [12]: 73%
Population Pyknosed Nuclei (%) [12]: 1%
Population Tubulin-Different-Phenotype (%) [12]: 40%
Total Cell Count [12]: 205
